Measured values gathered from unrelated publications.
Target: Histone deacetylase 1 (HDAC1, Homo sapiens, UniProt Q13547)

CCC[C@H](NC(=O)C1CN(C)C1)c1ncc(-c2cc3ccccc3nc2OC)[nH]1
IC50 (enzyme activity, inhibitor, fluorescence): 280 nM

O=C(NO)c1ccc(NC(=O)C2(c3ccccc3)CCOCC2)c(F)c1
IC50 (enzyme activity, inhibitor): 73 nM

CCCON(Cc1ccc(C(=O)NO)cc1)C(=O)Nc1ccccc1
IC50 (enzyme activity, inhibitor, fluorescence): 742 nM

C/C=C1\NC(=O)[C@H]2CSSCC/C=C/[C@H](CC(=O)N[C@H](C(C)C)C(=O)N2)OC(=O)[C@H](C(C)C)NC1=O
Kd (cell-free assay): 3.17 nM

C=CCC[C@@H]1NC(=O)[C@H]2CCCN2C(=O)[C@H](Cc2ccccc2)NC(=O)C(C)(C)NC1=O
IC50 (enzyme activity, inhibitor): > 300000 nM

O=C(NO)c1ccc(NC(=O)C2(c3ccc(C(F)(F)F)c(F)c3)CCCC2)cc1
IC50 (enzyme activity, inhibitor): 222 nM

O=C(CCCCCCC(=O)Nc1ccc([C@H]2O[C@@H](CSc3nc(-c4ccccc4)c(-c4ccccc4)o3)C[C@@H](c3ccc(CO)cc3)O2)cc1)NO
Kd (cell-free assay): > 30200 nM

O=C(NO)c1ccc(NC(=O)C2(c3ccc(Cl)cc3)CCCC2)c(F)c1
IC50 (enzyme activity, inhibitor): 774 nM

CCCON(Cc1ccc(C(=O)NO)cc1)C(=O)Nc1ccc(N(C)C)cc1
IC50 (enzyme activity, inhibitor, fluorescence): 715 nM

CC(C)C[C@H]1CC(=O)N[C@@H](C)C(=O)N[C@@H](CCCCCC(=O)O)C(=O)N[C@@H](Cc2c[nH]c3ccccc23)C(=O)N1
IC50 (enzyme activity, inhibitor): 100 nM

CCCC[C@H](NC(=O)C1CN(C)C1)c1ncc(-c2cc3ccccc3nc2OC)[nH]1
IC50 (enzyme activity, inhibitor): 68 nM

Cc1nc2ccccc2n1Cc1ccc(C(=O)NO)cn1
IC50 (enzyme activity, inhibitor): 27900 nM
